Measured values taken from ChEMBL document CHEMBL3352034, “Therapeutic potential of targeting the oncogenic SHP2 phosphatase” (J Med Chem, 2014).
Activity calls are given as the source filed them. No cut-off for these calls is given here.

Columns and labels:
[1] = target: T1, Tyrosine-protein phosphatase non-receptor type 11 (Homo sapiens, UniProt Q06124); test: Inhibition of SHP2 (unknown origin) using p-nitrophenyl phosphate substrate by microplate spectrophotometry
T1 sequence (Q06124 whole entry): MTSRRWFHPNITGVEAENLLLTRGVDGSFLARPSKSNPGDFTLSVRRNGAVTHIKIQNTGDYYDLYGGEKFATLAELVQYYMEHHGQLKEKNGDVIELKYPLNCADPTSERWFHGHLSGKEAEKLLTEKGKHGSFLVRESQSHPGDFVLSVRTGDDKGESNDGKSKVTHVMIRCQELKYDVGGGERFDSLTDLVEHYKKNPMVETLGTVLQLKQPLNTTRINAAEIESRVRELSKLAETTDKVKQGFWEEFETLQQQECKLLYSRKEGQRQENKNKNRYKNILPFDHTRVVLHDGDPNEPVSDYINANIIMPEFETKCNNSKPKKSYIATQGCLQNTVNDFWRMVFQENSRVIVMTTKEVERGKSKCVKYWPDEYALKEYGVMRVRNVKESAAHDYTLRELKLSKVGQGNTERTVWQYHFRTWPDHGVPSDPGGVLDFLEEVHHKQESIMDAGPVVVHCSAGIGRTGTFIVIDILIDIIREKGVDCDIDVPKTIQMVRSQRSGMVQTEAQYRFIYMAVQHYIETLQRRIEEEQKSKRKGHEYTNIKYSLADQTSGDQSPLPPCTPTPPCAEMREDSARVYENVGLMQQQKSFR

[2] = target: Receptor-type tyrosine-protein phosphatase epsilon (Homo sapiens, UniProt P23469); test: Inhibition of PTPepsilon (unknown origin)
[3] = target: Receptor-type tyrosine-protein phosphatase alpha (Homo sapiens, UniProt P18433); test: Inhibition of PTPalpha (unknown origin)
NCI-H1975 [4] = test: Anticancer activity against human NCI-H1975 cells after 2 days by MTT assay; format: functional, cell-based
In short: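 H1975 NSCLC cells in RPMI-1640 with 10% FBS at 37 °C, 5% CO2. 3×10^3 cells/well, treated 2 days in RPMI-1640 with 0.5% FBS. MTT at 50 μg/mL for 3–4 h, formazan dissolved in DMSO, OD read at 540 nm. Media-only wells used for background. IC50 from dose–response.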

[5] = target: T2, Tyrosine-protein phosphatase non-receptor type 11 (Homo sapiens) (UniProt Q06124); test: Inhibition of SHP2 in human NCI-H1975 cells assessed as reduction in EGF-induced Erk1/2 phosphorylation after 60 mins by immunoblot analysis; format: cell-based
T2 sequence (whole entry): T1 sequence (Q06124 whole entry)
In short: (§1)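 H1975 cells serum-starved overnight, treated with vehicle or compound for 3 h, then left unstimulated or stimulated with 5 ng/mL EGF for 60 min. Lysates resolved by SDS-PAGE and immunoblotted for paxillin pY118 and phospho-Erk1/2.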

[6] = target: T2, Tyrosine-protein phosphatase non-receptor type 11 (Homo sapiens); test: Inhibition of SHP2 dephosphorylation activity in human NCI-H1975 cells assessed as increase in paxillin (pY118) phosphorylation after 60 mins by immunoblot analysis; format: cell-based; in short: as §1
[7] = target: T2, Tyrosine-protein phosphatase non-receptor type 11 (Homo sapiens); test: Inhibition of SHP2 in human NCI-H1975 cells assessed as reduction in EGF-induced Erk1/2 phosphorylation at 2 uM after 60 mins by immunoblot analysis; format: cell-based; in short: as §1
[8] = target: T2, Tyrosine-protein phosphatase non-receptor type 11 (Homo sapiens); test: Inhibition of SHP2 dephosphorylation activity in human NCI-H1975 cells assessed as increase in paxillin (pY118) phosphorylation at 2 uM after 60 mins by immunoblot analysis; format: cell-based; parameters: Activity: scale not given: the % may be the effect or the level left; in short: as §1
[9] = target: T2, Tyrosine-protein phosphatase non-receptor type 11 (Homo sapiens); test: Inhibition of SHP2 in human NCI-H1975 cells assessed as reduction in EGF-induced Erk1/2 phosphorylation after 60 mins by immunoblot analysis in presence of SHP2 siRNA; format: cell-based
In short: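 H1975 cells transfected with SHP2 or scrambled siRNA using Lipofectamine 2000 for 6 h, then recovered in RPMI1640 with 10% FBS. Serum-starved overnight, treated with compound for 3 h, stimulated with 5 ng/mL EGF for 60 min. Phospho-Erk1/2 measured by immunoblot.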

NCI-H1975 [10] = test: Effect on PMA-induced Erk1/2 phosphorylation in human NCI-H1975 cells at 0.5 to 2 uM after 30 mins by immunoblot analysis; format: functional, cell-based
SK-BR-3 = test: Anticancer activity against human SKBR3 cells assessed as growth inhibition at 3 uM measured within 24 hrs by matrigel assay; format: functional, cell-based
In short: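 About 300000 SKBR3 cells seeded into 150 μL growth factor reduced Matrigel. Three dishes per condition received medium containing DMSO vehicle or compound. Colonies imaged every 24 h under a stereo microscope. Cross-sectional area of individual colonies measured from the images.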

[11] = target: T2, Tyrosine-protein phosphatase non-receptor type 11 (Homo sapiens); test: Inhibition of SHP2 in human SKBR3 cells assessed as inhibition of total Erk1/2 phosphorylation level at 1 to 10 uM measured after 4 days by matrigel assay; format: cell-based; settings: SK-BR-3
In short: (§2)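 SKBR3 cells grown in Matrigel with vehicle or compound (1 to 10 μM), three dishes per condition. After 4 days cells recovered from Matrigel and lysed in PLC buffer with protease inhibitors. Total and phospho Erk1/2 and Akt detected by SDS-PAGE immunoblot.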

[12] = target: T2, Tyrosine-protein phosphatase non-receptor type 11 (Homo sapiens); test: Inhibition of SHP2 in human SKBR3 cells assessed as inhibition of total Akt phosphorylation level at 1 to 10 uM measured after 4 days by matrigel assay; format: cell-based; settings: SK-BR-3; in short: as §2
Mus musculus [13] = organism: Mus musculus; test: Anticancer activity against mouse 32D cells bearing wild-type KIT assessed as ligand dependent growth inhibition at 1 to 5 uM measured after 6 hrs; format: functional, cell-based
In short: (§3)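 32D myeloid cells retrovirally transduced with WT KIT or KITD814V and sorted on EGFP. Starved 6–8 h in IMDM/0.2% BSA without serum or growth factors. Plated at 5×10^4 cells in triplicate in IMDM/10% FBS, with 10 ng/mL IL-3 for WT KIT and no growth factors for KITD814V, ± inhibitor. Cultured 48 h, pulsed 6 h with 1.0 μCi [3H]thymidine, CPM counted. Four independent experiments.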

Mus musculus [14] = organism: Mus musculus; test: Anticancer activity against mouse 32D cells bearing KITD814V mutant assessed as ligand dependent growth inhibition at 5 uM measured after 6 hrs; format: functional, cell-based; settings: in the assay text read “ligand independent” for “ligand dependent”; in short: as §3
Mus musculus [15] = organism: Mus musculus; test: Anticancer activity against mouse 32D cells bearing KITD814V mutant assessed as ligand dependent growth inhibition at 1 uM measured after 6 hrs; format: functional, cell-based; settings: in the assay text read “ligand independent” for “ligand dependent”; in short: as §3
Bone marrow cell [16] = test: Reduction in growth of C57BL/6 mouse Bone marrow cell bearing KITD814V mutant at 1 uM after 6 hrs; format: functional, cell-based
Bone marrow cell [17] = test: Reduction in growth of C57BL/6 mouse Bone marrow cell bearing KITD814V mutant at 5 uM after 6 hrs; format: functional, cell-based
[18] = target: Mast/stem cell growth factor receptor Kit (Homo sapiens) (UniProt P10721); test: Effect on wild type KIT (unknown origin) expressed in serum starved mouse 32D cells assessed as effect on Erk1/2 activation at 1 to 5 uM measured after 2 hrs by immunoblot analysis; format: cell-based
In short: (§4)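 Sorted 32D cells expressing WT KIT or KITD814V, starved of serum and growth factors for 6 h. Treated with compound for 2 h, then lysed in NP-40 buffer with phosphatase and protease inhibitors. Equal protein amounts immunoblotted for phospho and total Akt and Erk1/2, ECL detection. Two independent experiments.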

[19] = target: Mast/stem cell growth factor receptor Kit (Homo sapiens) (UniProt P10721); test: Inhibition of KIT D814V mutant (unknown origin) expressed in serum starved mouse 32D cells assessed as inhibition of total Erk1/2 activation at 1 to 5 uM measured after 2 hrs by immunoblot analysis; format: cell-based; in short: as §4
[20] = target: Mast/stem cell growth factor receptor Kit (Homo sapiens) (UniProt P10721); test: Effect on wild type KIT (unknown origin) expressed in serum starved mouse 32D cells assessed as effect on Akt activation at 1 to 5 uM measured after 2 hrs by immunoblot analysis; format: cell-based; in short: as §4
[21] = target: Mast/stem cell growth factor receptor Kit (Homo sapiens) (UniProt P10721); test: Inhibition of KIT D814V mutant (unknown origin) expressed in serum starved mouse 32D cells assessed as inhibition of Akt activation at 1 to 5 uM measured after 2 hrs by immunoblot analysis; format: cell-based; in short: as §4

Mast/stem cell growth factor receptor Kit (Homo sapiens), sequence (P10721 whole entry): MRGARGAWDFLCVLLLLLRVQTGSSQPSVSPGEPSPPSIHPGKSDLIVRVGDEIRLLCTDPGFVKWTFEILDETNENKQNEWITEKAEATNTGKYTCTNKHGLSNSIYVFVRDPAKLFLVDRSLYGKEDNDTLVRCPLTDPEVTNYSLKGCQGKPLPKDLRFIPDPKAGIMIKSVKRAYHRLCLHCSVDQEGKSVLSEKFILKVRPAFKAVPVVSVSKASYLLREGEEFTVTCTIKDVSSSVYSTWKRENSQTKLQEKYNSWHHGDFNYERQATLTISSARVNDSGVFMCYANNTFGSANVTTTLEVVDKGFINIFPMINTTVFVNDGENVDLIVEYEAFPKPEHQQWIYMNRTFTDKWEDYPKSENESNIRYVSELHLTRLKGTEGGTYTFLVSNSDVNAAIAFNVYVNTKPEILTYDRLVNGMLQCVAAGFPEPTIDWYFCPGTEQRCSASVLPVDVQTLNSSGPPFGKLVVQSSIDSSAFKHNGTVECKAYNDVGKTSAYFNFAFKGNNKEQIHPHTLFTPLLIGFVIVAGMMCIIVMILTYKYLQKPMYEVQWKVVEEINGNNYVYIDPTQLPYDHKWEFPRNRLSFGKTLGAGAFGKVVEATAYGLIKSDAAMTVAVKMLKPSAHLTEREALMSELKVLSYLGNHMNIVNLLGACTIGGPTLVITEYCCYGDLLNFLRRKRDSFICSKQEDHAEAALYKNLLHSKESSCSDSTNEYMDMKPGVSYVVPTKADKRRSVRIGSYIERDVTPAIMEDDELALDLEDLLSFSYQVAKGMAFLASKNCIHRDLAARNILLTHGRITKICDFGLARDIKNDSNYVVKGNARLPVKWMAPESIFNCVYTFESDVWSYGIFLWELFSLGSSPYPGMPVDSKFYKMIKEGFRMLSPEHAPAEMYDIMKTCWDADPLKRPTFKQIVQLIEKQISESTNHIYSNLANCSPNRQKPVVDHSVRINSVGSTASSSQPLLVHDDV
Receptor-type tyrosine-protein phosphatase alpha, sequence (P18433 whole entry): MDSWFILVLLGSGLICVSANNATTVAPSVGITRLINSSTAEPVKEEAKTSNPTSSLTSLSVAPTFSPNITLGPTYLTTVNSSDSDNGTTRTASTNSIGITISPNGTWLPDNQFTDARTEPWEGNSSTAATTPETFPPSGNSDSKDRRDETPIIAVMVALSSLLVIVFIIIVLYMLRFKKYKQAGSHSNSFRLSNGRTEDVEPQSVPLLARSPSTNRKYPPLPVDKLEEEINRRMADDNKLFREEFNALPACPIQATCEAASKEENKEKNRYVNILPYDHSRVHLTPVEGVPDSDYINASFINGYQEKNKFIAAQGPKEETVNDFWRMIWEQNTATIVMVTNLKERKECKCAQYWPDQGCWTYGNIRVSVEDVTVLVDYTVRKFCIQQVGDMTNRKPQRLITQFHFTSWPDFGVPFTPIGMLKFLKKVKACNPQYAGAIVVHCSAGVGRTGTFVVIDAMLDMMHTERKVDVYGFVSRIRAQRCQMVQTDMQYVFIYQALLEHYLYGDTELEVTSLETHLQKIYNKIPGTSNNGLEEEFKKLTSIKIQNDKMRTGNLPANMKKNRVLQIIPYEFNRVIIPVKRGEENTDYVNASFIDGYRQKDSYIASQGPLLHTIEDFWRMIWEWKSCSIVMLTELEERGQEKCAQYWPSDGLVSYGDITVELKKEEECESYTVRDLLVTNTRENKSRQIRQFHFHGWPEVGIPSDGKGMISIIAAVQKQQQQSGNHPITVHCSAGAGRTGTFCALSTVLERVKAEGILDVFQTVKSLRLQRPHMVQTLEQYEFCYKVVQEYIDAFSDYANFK
Receptor-type tyrosine-protein phosphatase epsilon, sequence (P23469 whole entry): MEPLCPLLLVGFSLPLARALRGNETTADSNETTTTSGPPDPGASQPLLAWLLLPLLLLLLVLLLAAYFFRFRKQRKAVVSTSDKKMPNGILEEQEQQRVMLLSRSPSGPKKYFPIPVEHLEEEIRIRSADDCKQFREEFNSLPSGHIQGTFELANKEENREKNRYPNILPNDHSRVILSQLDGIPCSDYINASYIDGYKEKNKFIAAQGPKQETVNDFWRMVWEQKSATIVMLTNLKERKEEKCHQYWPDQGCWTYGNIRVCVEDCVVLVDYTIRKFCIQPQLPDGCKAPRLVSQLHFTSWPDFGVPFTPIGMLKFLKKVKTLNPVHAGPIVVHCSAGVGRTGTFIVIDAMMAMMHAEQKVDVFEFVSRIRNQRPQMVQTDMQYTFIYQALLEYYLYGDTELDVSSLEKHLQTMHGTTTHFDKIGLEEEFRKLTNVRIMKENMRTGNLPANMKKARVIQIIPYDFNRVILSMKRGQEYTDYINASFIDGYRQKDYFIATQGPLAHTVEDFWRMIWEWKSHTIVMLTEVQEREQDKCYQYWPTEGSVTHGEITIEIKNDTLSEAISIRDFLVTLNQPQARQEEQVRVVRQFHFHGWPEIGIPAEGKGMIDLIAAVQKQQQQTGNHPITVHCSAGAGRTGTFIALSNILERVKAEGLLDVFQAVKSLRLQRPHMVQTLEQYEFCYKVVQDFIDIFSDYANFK

Work on `CCCN(CC1CC1)C(=O)CCC(=O)Nc1cccc(-c2c(I)c3cc(C(=O)O)c(O)cc3n2C)c1` yielded an IC50 [1] of over 20 µM.

In the case of `Cn1c(-c2cccc(NC(=O)C(=O)Nc3ccc(-c4ccsc4)cc3)c2)c(I)c2cc(C(=O)O)c(O)cc21`, the IC50 [2] is reported as over 20 µM, the IC50 [3] is reported as over 100 µM and the inhibition (NCI-H1975 [4]) is reported as “Dose-dependent effect”. For the same compound, the IC50 (NCI-H1975 [4]; NCI-H1975, 48 h) was 0.17 µM, the inhibition [5] was “Dose-dependent effect” and the inhibition [6] was “Dose-dependent effect”. The inhibition [7] was 40%, the Activity [8] was 30% and the inhibition [9] was “inactive”. For the same compound, the Activity (NCI-H1975 [10]) was “inactive”, the inhibition (SK-BR-3) was “Active” and the inhibition [11] was “Active”. The inhibition [12] was “Active”, the inhibition (Mus musculus [13]) was “inactive” and the inhibition (Mus musculus [14]) was “Active”. The inhibition (Mus musculus [15]) was “Active”, the inhibition (Bone marrow cell [16]) was “Active” and the inhibition (Bone marrow cell [17]) was “Active”. The inhibition [18] was “inactive”, the inhibition [19] was “Dose-dependent effect” and the inhibition [20] was “inactive”. The inhibition [21] was “Dose-dependent effect”.

In the case of `Cn1c(-c2ccccc2)c(-c2cn(CCC(=O)Nc3ccc(-c4ccccc4)cc3)nn2)c2cc(C(=O)O)c(O)cc21`, the inhibition (Mus musculus [13]) is reported as “inactive” and the inhibition (Mus musculus [14]) is reported as “Active”.

With `Cn1c(-c2cccc(NC(=O)C(=O)O)c2)c(I)c2cc(C(=O)O)c(O)cc21` the inhibition [7] was “inactive” and the inhibition [8] was “inactive”.
